Source: ChEMBL document CHEMBL1127041, “(Imidazolylphenyl)pyrrol-2-one inhibitors of cardiac cAMP phosphodiesterase” (J Med Chem, 1993)
The source made the active and inactive calls. The rule behind the calls is not given here.

How the values were obtained:
Canis lupus familiaris [1] = species: Canis lupus familiaris; assay: Inhibition of cAMP PDE in canine brain; conditions: concentration not given here
Procedure, shortened: (§1)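 The enzyme was partially purified cAMP phosphodiesterase from canine brain or cardiac tissue. IC50 is the concentration giving 50% inhibition, taken from the mean of three separate dose-response determinations. Near the IC50, inhibition at the test doses ranged by less than ±8%.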

Canis lupus familiaris [2] = species: Canis lupus familiaris; assay: (§2) Inhibition of cAMP PDE in canine cardiac tissue; conditions: concentration not given here; procedure, shortened: as §1
Mustela putorius furo [3] = species: Mustela putorius furo; assay: In vitro inotropic effect, 20% increase in the force of contraction of isolated ferret papillary muscle strips (Not reached at 100 uM); type: functional; conditions: Muscle tissue
Procedure, shortened: (§3)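 Isolated ferret papillary muscle in vitro. The read-out is the dose that gives a 20% rise in contractile force over control (EC20). "NR" means this rise was not reached at 100 μM.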

Canis familiaris [4] = assay: Mean percentage change in heart rate of pentobarbital anesthetized dogs at 1 mg/kg; type: functional, Canis lupus familiaris
Procedure, shortened: (§4)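 Pentobarbital-anesthetized dogs were given the agent intravenously at 1 and 3 mg/kg. Left ventricular dP/dt, heart rate and mean arterial pressure were monitored. Values are mean percent change from control ± SEM, n = 4.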

Mustela putorius furo [5] = species: Mustela putorius furo; assay: In vitro inotropic effect, 20% increase in the force of contraction of isolated ferret papillary muscle strips; type: functional; conditions: Muscle tissue; procedure, shortened: as §3
Canis familiaris [6] = assay: Percentage decrease in Mean arterial pressure in pentobarbital anesthetized dogs at 3 mg/kg; type: functional, Canis lupus familiaris, Artery; procedure, shortened: as §4
Canis lupus familiaris [7] = species: Canis lupus familiaris; assay: Percentage inhibition of cAMP PDE in canine brain tissue; type: tissue-based; conditions: dose or concentration not given here
Canis familiaris [8] = assay: Mean percentage change in the left ventricular contractility (dP/dt) in pentobarbital anesthetized dogs at 3 mg/kg; type: functional, Canis lupus familiaris, Heart left ventricle; procedure, shortened: as §4
Canis familiaris [9] = assay: Mean percentage change in the left ventricular contractility (dP/dt) in pentobarbital anesthetized dogs at 1 mg/kg; type: functional, Canis lupus familiaris, Heart left ventricle; procedure, shortened: as §4
Canis familiaris [10] = assay: Percentage decrease in Mean arterial pressure in pentobarbital anesthetized dogs at 1 mg/kg; type: functional, Canis lupus familiaris, Artery; procedure, shortened: as §4
Canis familiaris [11] = assay: Mean percentage change in heart rate of pentobarbital anesthetized dogs at 3 mg/kg; type: functional, Canis lupus familiaris; procedure, shortened: as §4
[12] = as §2; parameters: species or system Canis lupus familiaris; procedure, shortened: as §1
[13] = Inhibition of cAMP PDE from canine brain; parameters: species or system Canis lupus familiaris; procedure, shortened: as §1
Mustela putorius furo [14] = species: Mustela putorius furo; assay: In vitro inotropic effect, 20% increase in the force of contraction of isolated ferret papillary muscle strips (two EC20 determinations); type: functional; conditions: Muscle tissue
Procedure, shortened: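 Contractile force was measured in isolated ferret papillary muscle in vitro. EC20 is the dose that gives a 20% increase in force. Two separate EC20 determinations were made.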

Canis familiaris [15] = assay: Percentage decrease in Mean arterial pressure in pentobarbital anesthetized dogs at 0.1 mg/kg; type: functional, Canis lupus familiaris, Artery
Procedure, shortened: (§5)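 Pentobarbital-anesthetized dogs received doses of 0.1 and 0.3 mg/kg. Left ventricular dP/dt, heart rate and mean arterial pressure were monitored. Values are mean percent change from control ± SEM, n = 6.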

Canis familiaris [16] = assay: Mean percentage change in heart rate of pentobarbital anesthetized dogs at 0.1 mg/kg; type: functional, Canis lupus familiaris; procedure, shortened: as §5
Canis familiaris [17] = assay: Mean percentage change in the left ventricular contractility (dP/dt) in pentobarbital anesthetized dogs at 0.1 mg/kg; type: functional, Canis lupus familiaris, Heart left ventricle; procedure, shortened: as §5
Canis familiaris [18] = assay: Mean percentage change in heart rate of pentobarbital anesthetized dogs at 0.3 mg/kg; type: functional, Canis lupus familiaris; procedure, shortened: as §5
Canis familiaris [19] = assay: Mean percentage change in the left ventricular contractility (dP/dt) in pentobarbital anesthetized dogs at 0.3 mg/kg; type: functional, Canis lupus familiaris, Heart left ventricle; procedure, shortened: as §5
Canis familiaris [20] = assay: Percentage decrease in Mean arterial pressure in pentobarbital anesthetized dogs at 0.3 mg/kg; type: functional, Canis lupus familiaris, Artery; procedure, shortened: as §5

Question: With `COc1ccc(C2CNC(=O)C2)cc1OC` (configuration not stated) as the compound, how does the inhibition (Canis lupus familiaris [1]) read?
Answer: The inhibition was 36%.

Question: What about the inhibition (Canis lupus familiaris [2]) of the same compound?
Answer: The inhibition was 3%.

Question: What about the EC20 (Mustela putorius furo [3]) of the same compound?
Answer: The EC20 was “Not reached”.

Question: With `CCC1=C(c2ccc(-n3ccnc3)cc2)CNC1=O` as the compound, how does the Increase (Canis familiaris [4]) read?
Answer: The Increase was 9%.

Question: And the EC20 (Mustela putorius furo [5])?
Answer: The EC20 was 10.7 µM.

Question: And the Decrease (Canis familiaris [6])?
Answer: The Decrease was 22%.

Question: What about the inhibition (Canis lupus familiaris [7]) of the same compound?
Answer: Its inhibition is 10%.

Question: And the Increase (Canis familiaris [8])?
Answer: The Increase was 44%.

Question: What about the Increase (Canis familiaris [9]) of the same compound?
Answer: Its Increase is 21%.

Question: And the Decrease (Canis familiaris [10])?
Answer: Its Decrease is 13%.

Question: What about the Increase (Canis familiaris [11]) of the same compound?
Answer: The Increase was 21%.

Question: And the IC50 [12]?
Answer: The IC50 was 48 µM.

Question: For `CC1=C(c2ccc(-n3ccnc3C)cc2)CNC1=O`, which Increase (Canis familiaris [4]) is on record?
Answer: Its Increase is 7%.

Question: And the EC20 (Mustela putorius furo [5])?
Answer: The EC20 was 10.2 µM.

Question: What about the Decrease (Canis familiaris [6]) of the same compound?
Answer: Its Decrease is 10%.

Question: And the inhibition (Canis lupus familiaris [7])?
Answer: Its inhibition is 10%.

Question: What about the Increase (Canis familiaris [8]) of the same compound?
Answer: Its Increase is 33%.

Question: And the Increase (Canis familiaris [9])?
Answer: Its Increase is 14%.

Question: And the Decrease (Canis familiaris [10])?
Answer: Its Decrease is 6%.

Question: What about the Increase (Canis familiaris [11]) of the same compound?
Answer: The Increase was 14%.

Question: And the IC50 [12]?
Answer: The IC50 was 30 µM.

Question: What does the source list for `CC1=C(c2ccc(-n3ccnc3)cc2)CNC1=O`?
Answer: Increase (Canis familiaris [4]): 7%; EC20 (Mustela putorius furo [5]): 2.3 µM; Decrease (Canis familiaris [6]): 14%; inhibition (Canis lupus familiaris [7]): 16%; Increase (Canis familiaris [8]): 75%; Increase (Canis familiaris [9]): 40%; Decrease (Canis familiaris [10]): 3%; Increase (Canis familiaris [11]): 19%; IC50 [12]: 25 µM

Question: Which EC20 (Mustela putorius furo [5]) does the source give for `COc1ccc(C2=C(C)C(=O)NC2)cc1OC` here?
Answer: The EC20 was 3.8 µM.

Question: And the IC50 [12]?
Answer: Its IC50 is 26 µM.

Question: What about the IC50 [13] of the same compound?
Answer: The IC50 was 100 µM.

Question: Which inhibition (Canis lupus familiaris [2]) does the source give for `COc1ccc(C2CNC(=O)C2)cc1OC1CCCC1` (configuration not stated) [ROLIPRAM] here?
Answer: The inhibition was 28%.

Question: What about the IC50 [13] of the same compound?
Answer: The IC50 was 0.8 µM.

Question: And the EC20 (Mustela putorius furo [3])?
Answer: The EC20 was “inactive”.

Question: Which Increase (Canis familiaris [4]) does the source give for `CCC1=C(c2ccc(-n3ccnc3C)cc2)CNC1=O` here?
Answer: The Increase was 8%.

Question: What about the EC20 (Mustela putorius furo [5]) of the same compound?
Answer: The EC20 was 4.8 µM.

Question: What about the Decrease (Canis familiaris [6]) of the same compound?
Answer: Its Decrease is 30%.

Question: And the inhibition (Canis lupus familiaris [7])?
Answer: Its inhibition is less than 5%.

Question: And the Increase (Canis familiaris [8])?
Answer: Its Increase is 80%.

Question: And the Increase (Canis familiaris [9])?
Answer: The Increase was 52%.

Question: What about the Decrease (Canis familiaris [10]) of the same compound?
Answer: Its Decrease is 18%.

Question: What about the Increase (Canis familiaris [11]) of the same compound?
Answer: Its Increase is 22%.

Question: And the IC50 [12]?
Answer: The IC50 was 39 µM.

Question: With `COc1ccc(C2=CC(=O)NC2)cc1OC` as the compound, how does the EC20 (Mustela putorius furo [14]) read?
Answer: Its EC20 is 6.5 µM.

Question: And the inhibition (Canis lupus familiaris [2])?
Answer: Its inhibition is 46%.

Question: What about the IC50 [13] of the same compound?
Answer: The IC50 was 40 µM.

Question: With `Cc1[nH]c(=O)c(C#N)cc1-c1ccncc1` [MILRINONE] as the compound, how does the Decrease (Canis familiaris [15]) read?
Answer: The Decrease was 13%.

Question: What about the EC20 (Mustela putorius furo [5]) of the same compound?
Answer: The EC20 was 0.5 µM.

Question: What about the Increase (Canis familiaris [16]) of the same compound?
Answer: The Increase was 19%.

Question: What about the Increase (Canis familiaris [17]) of the same compound?
Answer: The Increase was 57%.

Question: And the inhibition (Canis lupus familiaris [7])?
Answer: Its inhibition is 34%.

Question: And the Increase (Canis familiaris [18])?
Answer: Its Increase is 32%.

Question: What about the Increase (Canis familiaris [19]) of the same compound?
Answer: Its Increase is 81%.

Question: What about the IC50 [12] of the same compound?
Answer: Its IC50 is 5.5 µM.

Question: What about the Decrease (Canis familiaris [20]) of the same compound?
Answer: The Decrease was 30%.
